Assay results gathered from unrelated publications.
Protocols differ between the studies behind these lines.
Target: TGF-beta receptor type-2 (TGFBR2, Homo sapiens, UniProt P37173)

CC(C)(C)c1cc(C=C(C#N)C#N)cc(Br)c1O  remaining activity (enzyme activity, inhibitor; 0.5 µM): 93.8%
Nc1ncc(-c2nc(N3CCOCC3)nc(N3CCOCC3)n2)c(C(F)F)n1  remaining binding (cell-free assay, competition with immobilised ligand; 10 µM): 69%
N#CC1(c2ccccn2)CCN(Cc2cc(C(=O)O)c(=O)n3ccccc23)CC1  remaining binding (cell-free assay, competition with immobilised ligand; 1 µM): 93%
COc1cc(Nc2ncc(F)c(Nc3ccc4c(n3)NC(=O)C(C)(C)O4)n2)cc(OC)c1OC  inhibition (binding; 10 µM): 75%
O=c1[nH]c2ccccc2n1C1CCN(Cc2ccc(-c3[nH]c4cc5ncnc5cc4nc3-c3ccccc3)cc2)CC1  remaining signal (cell-free assay; 0.5 µM): 95.5%
Cn1cncc1[C@](O)(COc1ccc(C#N)cc1-c1ccc(OC(F)(F)F)cc1)c1ccc(C#N)cc1  remaining binding (cell-free assay, competition with immobilised ligand; 1 µM): 100%
Cc1nn(C)cc1-c1nc2c(N3CCN(Cc4ccc(Cl)cc4)CC3)c(Cl)cnc2[nH]1  remaining binding (binding, competition with immobilised ligand; 1 µM): 100%
COc1ncccc1-c1cnn2ccc(N3CCN(C(=O)OC(C)C)CC3)nc12  remaining binding (binding, competition with immobilised ligand; 1 µM): 100%
